Assay results as given in the EternaBench riboswitch data.

Tested on: MS2 coat protein
Experiment: apparent Kd, MS2 coat protein; higher = weaker binding; RNA-MaP array; FMN 200 µM where present
Method in brief: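 Binding was read on Illumina sequencing-chip clusters where stalled E. coli RNA polymerase had transcribed each design. A titration of SNAP-549-labelled MS2 coat protein began at 0.7 or 1.5 nM and doubled to 3 µM, once without ligand and once with constant ligand, in 100 mM Tris-HCl pH 7.5, 80 mM KCl, 4 mM MgCl2, BSA, DTT, yeast tRNA and Tween-20. The apparent Kd is the median of filtered per-cluster binding-curve fits, based on green signal normalised to red-channel RNA signal and control-cluster median Fmax.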

[1] = designed as: OFF switch for flavin mononucleotide, no ligand
[2] = ligand present: flavin mononucleotide, designed as: OFF switch for flavin mononucleotide
[3] = designed as: ON switch for flavin mononucleotide, no ligand
[4] = ligand present: flavin mononucleotide, designed as: ON switch for flavin mononucleotide

Sequence	apparent Kd [1] [nM]	apparent Kd [2] [nM]	apparent Kd [3] [nM]	apparent Kd [4] [nM]
UUUGAAUAAGUGAGGAUAUACUGUUAGUAAUGAUUGUAGAAGGUACAUGAGGAUCACCCAUGUUUAUUAUUUAU	21.8	18.3		
CUGAGGUCAGGAUAUGCAUGGCGGGACUUGCGUCGUGGCGUGCAGAAGGGACAUGAGGAUCACCCAUGUGGAGA	88.5	203		
GCUAAGGGAGGAUAUACAUGAGGAUCACCCAUGUAGUCGCUGCGUUUCAUUAUCCAAGGUAGAAGGCCCAAAAU	25.4	36		
CCAUGGCAUGUAGGAUAUGUCUGACAAAGUCAGACAGAAGGACAUGAGGAUCACCCAUGUAGGAAAUAACCACAUAAGCCAUGG	6.32	5.86		
AUACUCUUUGUGAGGAUAUCGUUUUCUUUACGGUUCGAGAAGGCACAUGAGGAUCACCCAUGUUUGACGUGAAU	24.4	56.5		
AAUUAUAUACAGAAGGAGUUAAAAGGAGUAUUACUAGGAUAUGUUCACAUGAGGAUCACCCAUGUCAUAUUGGGAUUUAUUUUU	27.2	25.7		
GGUGGACAUGAGGAUCACCCAUGUGAGGAUAUCGGCUGGUACGUGUUGGCUGGCAUCUCGAGAAGGCACAUAGG	166	49.3		
GAUCAACAUGAGGAUCACCCAUGUGAGGAUAUGUAUCAUAGAUCUUCGGAUCUAUGAUACAGAAGGCAUGUGGA	204	46.5		
GUAGAUAGAUAGAAGGUAUGGUAUUAGAUUAAAUAAGGAUAUAUGAACAUGAGGAUCACCCAUGUAUUAUGGGAUAGAUAGACU			228	153
GCCGUGAUAGCAGGAUAUGCUCCGGUUGCUCAUACAUGAGGAUCACCCAUGUCACGUGCGGUGGUGCAGAAGGGUUGAAGCGAU			764	209
CCAUGGUGGGCAGGAUAUCGUCCAGCUUGCGGACGAGAAGGGCUAGAACAUGAGGAUCACCCAUGUGAAAAGCGGGUUGUCCAA	27.8	145		
UAAUAGGGAGGAUAUCCAAUAUAUGACAUGAGGAUCACCCAUGUUUCCACUCGUACCUCCGGAGAAGGCCCAUAAU	21	18.7		
GUCCGAAGGGAGAAGGGCUAGGAGGUCCAGCUUAUGUGUGUUGCAACAUGAGGAUCACCCAUGUAGCAGGAUAUCCCUCGUACA	44.5	333		
GCUGCAUGUGAGAAGGCGAUCAUGAAACAUGAUCGAGGAUAUCAUGUAAACAUGAGGAUCACCCAUGUAUGGGUAUUAAGCAGC				59.3
AUCCCGAUAGUAGGAUAUUUCUGCAGUUGUGGUUAGAUCGCCCUACAUGAGGAUCACCCAUGUAGAGAGAAGGACUGUGGUUAU	5.7	8.54		
AAUAAGCUAGGAUAUACAUGAGGAUCACCCAUGUGAGGGCACCGCCGGCGCGGGCCCGGUAGAAGGAGCAAUAA	14.2	13.2		
UGAUAGGACAGAGGAUAUACCGAUAGGAUCUACUAUCGAAGAAUCCUCACAUGAGGAUCACCCAUGUAGAAGGCUGUCCUAUCU	41.6	678		
GUUUCUAUAUGUUAUAUUUAACAGUCAGAAGGUGAUACUACGACAUGAGGAUCACCCAUGUAAUUCAAGGAUAUGAACUUAAUC			1110	450

Sequence	apparent Kd [1] [nM]	apparent Kd [2] [nM]	apparent Kd [3] [nM]	apparent Kd [4] [nM]
GGAUAGGACUGAGGAUAUACGUGCUAGAGAUACUAGCAAAAUUUCCUCACAUGAGGAUCACCCAUGUAGAAGGCUGUCCUAUCG	7.13	42.3		
UGAUACAUGAGGAUCUCCCAUGACAUGAGGAUCACCCAUGUGCAGGAUAUACGUGUGAUAAUAUAGUAGAAGGGCAGUCUAUGU	189	248		
GUCCUCGGCGAGGAUAUCGGGCGGGUUUUUGUUUGAGAAGGCGUGACAUGAGGAUCACCCAUGUGGCGCGUGGG	41.6	59.3		
UCAGGCUUCGAGAAGGACAUGAGGAUCACCCAUGUUAACAUGUAGCAGCCGUGAGGCUGCAUCAUGUAGGAUAUCGGAGUCUGC	6.07	7.07		
UGUCAGAUGGUAGGAUAUUCAUAUCGAGUGACCCUUUCAUAACAUGAGGAUCACCCAUGUCGGUGGGAGAAGGGCCGUAUGGUG	29.8	30.3		
UGUGUUAUCGGAGGAUAUCGAUAUCAAACAUGAGGAUCACCCAUGUUGAGGAUCACCCAUGUCCACGAGAAGGCCGGCGUAGUG			18.1	18.3
GGAUUUCCUGAGGAUAUUGUAUCACCUGAUUGAUAAGAAGGCAGAACAUGAGGAUCACCCAUGUGGGUACUCGG	134	135		
ACAUGAUAUGUAGGAUAUCACAACAUGAGUUUUAUUAUUGUUAUUUAUGAUUGAGAAGGACAUUUACAUGAGGAUCACCCAUGU	17.8	12.3		
UGUUCUAUGUAGAAGGCCCAUAUCUGUACUUAGGGAGGAUAUACAUGAGGAUCACCCAUGUGUAGAGCUGGUGGACUGGACAGC	20.9	32.5		
GAGUGGUGGAAAGGAUAUGCAUUGUUAUUCACUGUAGAAGGUUCUAACAUGAGGAUCACCCAUGUAGGACUAUUCCUGUGUUUU			13.3	12.6
ACGUUUUAUGCAGGAUAUUGAAAUUUAUUACAACAAGAAGGGCAAUACAUGAGGAUCACCCAUGUCAGCAUGGUAUUAAAGUUC	18	16.1		
GCCAUCGUAUGAGGAUAUGGCACCGAAACGGUGCCAGAAGGCAUGUCGAUAGACAUGAGGAUCACCCAUGUAUUAUCGAUGGCA			107	31.3
AUCAGCUCGUCAGGAUAUACGUCACUGCGUCAGCAGUGUGGUAAGAUCACAUGAGGAUCACCCAUGUAGAAGGGACGGGCUGAU	13.8	253		
CCCUCGGGAGGAUAUGGGUGUUUUUACAUGAGGAUCACCCAUGUGGAGUAACAUGUGGGUCCAGAAGGCCCAAGGG	1400	663		
GCACUGGAUGUAGGAUAUCAGGACGAUAAGUCCUGAGAAGGACAUGAGGAUCACCCAUGUGAAAAUUACCAGUGCAAUAAUAUA	14.4	39.9		
UUAAAUCAUGUAGGAUAUGCAUGGCGAAGCUACGCAGAAGGACAUGAGGAUCACCCAUGUUAUAGCUACCCAGUUAGGUGGCAA	82.2	189		
AUCAGCUCGUCAGGAUAUACGUCACUGCGUCAGUAGUGUGGUAAGAUCACAUGAGGAUCACCCAUGUAGAAGGGACGAGCUGAU	14.5	284		
GAAUUCGCAUGAGGAUAUGCACUCAUUUCAUGUGCAGAAGGUAUAACAUUAGACAUGAGGAUCACCCAUGUAUUAGUCAUUAAC			10.1	9.37
